Among the data in ChEMBL document CHEMBL1125798, “Synthesis and biological activity of a series of diaryl-substituted alpha-cyano-beta-hydroxypropenamides, a new class of anthelmintic agents” (1991) are Reduction values, retold here.

Holding throughout (format): functional
The test system of assay [1] is Rodentolepis nana. Kind of assay: Anthelmintic activity against mice infected with parasite Hymenolepis nana at a dose of 62(ppm in feed). In a few lines:
(§1)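 Compound was given in feed ad libitum from 24 h postinfection for 18 days, four mice per group. On day 19, N. dubius were counted in the duodenum and H. nana in the ileum. Result is % reduction of mean worm burden vs untreated control; ≤25% was recorded as 0.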

Assay [2] has as its system Heligmosomoides polygyrus. Kind of assay: Anthelmintic activity against mice, infected with parasite Nematospiroides dubius, at a dose of 125 (ppm in feed). The method, boiled down: as §1
Assay [3] deals with Rodentolepis nana. Kind of assay: Anthelmintic activity against mice infected with parasite Hymenolepis nana at a dose of 125 ppm (in feed). In a few lines:
as §1

The subject of assay [4] is Ovis aries. Nature of the assay: Anthelmintic activity against sheep, infected with Ostertagia circumcincta, at a dose of 30 mg/kg. The method, boiled down: (§2)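 Merino ewes and wethers (12-15 months, 25-35 kg) received L3 intraruminally on day 0. Susceptible strains: H. contortus 6000, O. circumcincta 8000, T. colubriformis 8000. Benzimidazole-resistant strains: 8000, 9000, 9000. Animals were allocated by day-27 fecal egg count (n = 4-7) and given a single intraruminal dose in 0.5% carboxymethylcellulose saline. Adult worms in abomasum and small intestine were counted on day 35. Result is mean % reduction vs untreated controls.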

Assay [5] relates to Ovis aries. Nature of the assay: Anthelmintic activity against sheep, infected with Haemonchus contortus, at a dose of 30 mg/kg. In a few lines:
as §2

For assay [6], the system named is Ovis aries. Nature of the assay: Anthelmintic activity against sheep, infected with Trichostrongylus colubriformis, at a dose of 30 mg/kg. The method, boiled down:
as §2

For assay [7], the system named is Heligmosomoides polygyrus. Kind of assay: Anthelmintic activity against mice infected with parasite Nematospiroides dubius, at a dose of 62(ppm in feed). In a few lines: as §1
The subject of assay [8] is Rodentolepis nana. Kind of assay: The compound was tested for anthelmintic activity against mice, infected with parasite Hymenolepis nana at a dose of 250(ppm in feed). The method, boiled down:
as §1

The test system of assay [9] is Heligmosomoides polygyrus. Nature of the assay: Anthelmintic activity against mice, infected with parasite Nematospiroides dubius, at a dose of 250(ppm in feed). In a few lines:
as §1

`N#C/C(C(=O)Nc1ccc(C(F)(F)F)cc1)=C(/O)c1cc(Cl)cc(Cl)c1`: the Reduction is recorded as 0% in assay [1]; 100% in [2]; 100% in assay [3]; 0% in [4]; 100% in [5]; 0% in assay [6]. The compound further showed a Reduction in assay [7] of 0%.

Regarding `N#C/C(C(=O)Nc1ccc(Sc2ccccc2)cc1)=C(/O)c1ccc(C(F)(F)F)cc1`, the Reduction in assay [8] and in assay [9] was 0% throughout.

With `Cc1cc([N+](=O)[O-])ccc1NC(=O)/C(C#N)=C(\O)c1ccc(C(F)(F)F)cc1`, the Reduction is 0% in assay [1]; 97% in assay [2]; 99% in assay [3]; 0% in assay [4]; 0% in assay [5]; 0% in assay [6]. The Reduction in assay [7] turned out to be 35%.

For the compound `N#CSc1ccc(NC(=O)/C(C#N)=C(\O)c2ccc(C(F)(F)F)cc2)cc1`, the Reduction in assay [2] and in assay [3] was 0% throughout.

In the case of `N#C/C(C(=O)Nc1ccc(C(F)(F)F)cc1)=C(/O)c1ccc(C#N)cc1`, the Reduction in assay [2] was 28%; in assay [3], 78%.

Regarding `N#C/C(C(=O)Nc1ccc(N=C=S)cc1)=C(/O)c1ccc(C(F)(F)F)cc1`, the results for the Reduction in assay [2] and in assay [3] were 80% and 0%, respectively.

`CCN(CC)C(=O)c1ccc(NC(=O)/C(C#N)=C(\O)c2ccc(C(F)(F)F)cc2)cc1`: the Reduction in assay [2] and in assay [3] was 0% each time.

In the case of `N#C/C(C(=O)Nc1ccc(C(F)(F)F)cc1)=C(/O)c1cccc(Cl)c1`, the Reduction in [2] and in assay [3] was 0% throughout.

For `N#C/C(C(=O)Nc1ccc(C(F)(F)F)cc1)=C(/O)c1ccc(F)cc1`, the Reduction in [1] worked out at 0%; in [2], 100%; in [3], 100%; in assay [7], 0%.

On to `COc1ccc(/C(O)=C(\C#N)C(=O)Nc2ccc(C(F)(F)F)cc2)cc1`, for which the Reduction in assay [2] and in [3] was 0% each time.

For the compound `CN(C(=O)/C(C#N)=C(\O)c1ccc(C(F)(F)F)cc1)c1ccc(C(F)(F)F)cc1`, the Reduction in assay [1] amounted to 0%; in assay [2], 100%; in [3] it was 0%; in assay [7] it was 76%.

On to `N#C/C(C(=O)Nc1ccc(C(F)(F)F)cc1)=C(/O)c1ccc(OC(F)(F)F)cc1`, for which the Reduction turned out to be 0% in assay [1], 100% in assay [2], 100% in [3] and 86% in [7].

In the case of `N#C/C(C(=O)Nc1ccc(Cl)c(Cl)c1)=C(/O)c1ccc(C(F)(F)F)cc1`, the Reduction came out at 0% in assay [1], 100% in assay [2], 93% in assay [3] and 0% in assay [7].

Turning to `N#C/C(C(=O)Nc1ccc(C(F)(F)F)cc1)=C(/O)c1ccc(Cl)c(Cl)c1`, the Reduction in assay [1] amounted to 0%; in assay [2], 95%; in assay [3], 0%; in assay [7], 0%.

`N#C/C(C(=O)Nc1ccc(C(F)(F)F)cc1)=C(/O)c1ccc(Cl)cc1Cl`: the Reduction in assay [1] is 52%; in assay [7], 32%.

With `N#C/C(C(=O)Nc1ccc(Cl)cc1)=C(/O)c1ccc(Cl)c(Cl)c1`, the Reduction is reported as 0% in [1], 100% in assay [2], 100% in assay [3] and 32% in assay [7].

In the case of `Cc1cc(C#N)ccc1NC(=O)/C(C#N)=C(\O)c1ccc(C(F)(F)F)cc1`, the Reduction in assay [1] was determined as 0%; in assay [2], 90%; in assay [3], 100%; in assay [7] it was 0%.

Regarding `CS(=O)(=O)c1ccc(NC(=O)/C(C#N)=C(\O)c2ccc(C(F)(F)F)cc2)cc1`, the Reduction in assay [2] and in assay [3] was 0% throughout.

Turning to `N#C/C(C(=O)Nc1ccc(Cl)cc1)=C(/O)c1ccc(Cl)cc1`, the Reduction in assay [1] was 30%; in assay [2], 100%; in assay [3], 100%; in [7], 59%.

Consider `N#C/C(C(=O)Nc1ccc(Br)cc1)=C(/O)c1ccc(C(F)(F)F)cc1`, for which the Reduction was found to be 0% in [1], 100% in [2], 95% in assay [3] and 56% in [7].

Turning to `Cc1ccc(/C(O)=C(\C#N)C(=O)Nc2ccc(C(F)(F)F)cc2)cc1`, the Reduction in [2] and in assay [3] was 0% in each case.

Consider `N#C/C(C(=O)Nc1ccc(I)cc1)=C(/O)c1ccc(C(F)(F)F)cc1`, for which the Reduction in assay [1] came out at 0%; in assay [2], 100%; in [3] it was 0%; in assay [7], 0%.

Take `N#C/C(C(=O)Nc1ccc(C(F)(F)F)cc1)=C(/O)c1ccc(S(=O)(=O)c2ccccc2)cc1`: the Reduction in assay [2] and in [3] was 0% throughout.

Turning to `N#C/C(C(=O)Nc1ccc(C(F)(F)F)cc1)=C(/O)c1cccc(C(F)(F)F)c1`, the Reduction came to 0% in [1], 89% in assay [2], 100% in assay [3] and 0% in [7].

Regarding `N#C/C(C(=O)Nc1ccc(Cl)c(Cl)c1)=C(/O)c1ccc(Cl)cc1`, the Reduction was determined as 57% in assay [2] and 47% in assay [3].

In the case of `N#C/C(C(=O)Nc1ccc(C(F)(F)F)cc1)=C(/O)c1ccc(Cl)cc1`, the Reduction in [1] was 0%; in assay [7], 53%.

As for `N#C/C(C(=O)Nc1ccc(Cl)cc1)=C(/O)c1ccc(Br)cc1`, the Reduction was 0% in assay [1], 100% in assay [2], 0% in assay [3] and 76% in assay [7].

Turning to `N#C/C(C(=O)Nc1ccc(Br)cc1)=C(/O)c1ccc(Br)cc1`, the Reduction turned out to be 0% in [1], 100% in assay [2], 0% in assay [3] and 29% in assay [7].

With `COC(=O)c1ccc(NC(=O)/C(C#N)=C(\O)c2ccc(C(F)(F)F)cc2)cc1`, the Reduction in assay [2] and in assay [3] was 0% throughout.

In the case of `N#C/C(C(=O)Nc1ccccc1C(F)(F)F)=C(/O)c1ccc(C(F)(F)F)cc1`, the Reduction in assay [2] and in assay [3] was 0% each time.

Turning to `N#C/C(C(=O)Nc1ccc(Cl)cc1)=C(/O)c1ccc(C(F)(F)F)cc1`, the Reduction in assay [1] was determined as 78%; in assay [2], 100%; in [3] it was 100%; in [7], 65%.

On to `N#C/C(C(=O)Nc1ccc(Br)cc1)=C(/O)c1ccc(Cl)cc1`, for which the Reduction turned out to be 0% in [1], 100% in assay [2], 0% in assay [3] and 47% in assay [7].

On to `N#C/C(C(=O)Nc1ccc(C(F)(F)F)cc1)=C(/O)c1ccccc1C(F)(F)F`, for which the Reduction in assay [2] and in [3] was 0% in each case.

For the compound `COc1ccc(NC(=O)/C(C#N)=C(\O)c2ccc(C(F)(F)F)cc2)cc1`, the Reduction in assay [2] and in assay [3] was 0% in each case.

With `CC(=O)c1ccc(NC(=O)/C(C#N)=C(\O)c2ccc(C(F)(F)F)cc2)cc1`, the Reduction in assay [2] and in assay [3] was 0% each time.

As to `N#C/C(C(=O)Nc1ccc(C(F)(F)F)cc1)=C(/O)c1ccc([N+](=O)[O-])cc1`, the Reduction in assay [1] amounted to 69%; in assay [7] it was 0%.

With `N#C/C(C(=O)Nc1ccc(Cl)c(Cl)c1)=C(/O)c1ccc(Cl)c(Cl)c1`, the Reduction in assay [2] is 0%; in assay [3] it was 0%; in assay [4], 0%; in [5], 100%; in assay [6] it was 0%.

Consider `N#C/C(C(=O)Nc1ccc(C(F)(F)F)cc1)=C(O)\C=C\c1ccc(C(F)(F)F)cc1`, for which the Reduction in [8] is recorded as 0%; in assay [9], 48%.

Turning to `N#C/C(C(=O)Nc1ccc(C#N)cc1)=C(/O)c1ccc(C(F)(F)F)cc1`, the Reduction in [1] is reported as 0%; in assay [2], 100%; in assay [3], 100%; in assay [4], 7%; in assay [5], 87%; in assay [6], 26%. The Reduction in assay [7] came out at 43%.

For the compound `N#C/C(C(=O)Nc1ccc(C(F)(F)F)cc1)=C(/O)c1ccc(Oc2ccc(Cl)cc2)cc1`, the Reduction in assay [2] was determined as 30%; in assay [3], 0%.

As for `N#C/C(C(=O)Nc1cccc(C(F)(F)F)c1)=C(/O)c1ccc(C(F)(F)F)cc1`, the Reduction in assay [2] and in assay [3] was 0% in each case.

With `N#C/C(C(=O)Nc1ccc(F)cc1)=C(/O)c1ccc(F)cc1`, the Reduction in assay [2] and in assay [3] was 0% in each case.

Turning to `N#C/C(C(=O)Nc1ccc(C(F)(F)F)cc1)=C(/O)c1ccc(I)cc1`, the Reduction in assay [1] was 0%; in assay [2] it was 97%; in assay [3], 89%; in assay [7] it was 0%.

Turning to `N#C/C(C(=O)Nc1ccc(Cl)cc1Cl)=C(/O)c1ccc(C(F)(F)F)cc1`, the Reduction in [1] was 63%; in [2] it was 89%; in assay [3], 100%; in [7], 0%.
